For one data set, the system named is P. aeruginosa PA14. Briefly: Antibiotic susceptibility. The class given is cell-based, Pseudomonas aeruginosa. The essentials: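 PA14 from LB agar (37 °C overnight) dispersed in MHB II to OD600 0.08–0.13, diluted 1:100 (final 5 × 10⁵ cfu/mL). Serial dilutions in PBS/20% DMSO (1 mM–1.9 μM before dilution) diluted ~1:20 into matrix at −3 h (sealed, 37 °C) or −10 min (room temperature).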

The format of data set [1] is in vitro ADME. Particulars: human blood plasma + PA14 culture supernatant, 37 °C, up to 3 h. An outline of the steps: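 PA14 grown overnight in LB at 37 °C, 180 rpm. Culture centrifuged and supernatant 0.22 μm-filtered, then mixed 1:9 with pooled LiHep human plasma. Test compound (1 mM stock, PBS pH 7.4/20% DMSO) diluted 1:20 into matrix on ice and incubated at 37 °C, 500 rpm. Samples taken at 0, 30, 60, 120 and 180 min, quenched with ice-cold MeCN containing diphenhydramine internal standard, centrifuged, then analysed by HPLC-MS.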

Data set [2] is classed as in vitro ADME. Particulars: human blood plasma spiked with fresh growth medium, within 3 h.
The nature of data set [3]: Cleavage/stability in P. aeruginosa PA14 culture filtrate without plasma. The class given is in vitro ADME, Pseudomonas aeruginosa. Particulars: up to 24 h.
Data set [4] in a line: Microsomal stability assay, mouse. Particulars: mouse liver microsomes. Format: in vitro ADME. An outline of the steps: (§1)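 Mouse or human liver microsomes thawed slowly on ice, then combined with test compound (from a 100 μM solution; final level not given) and 100 mM phosphate buffer. Pre-incubated 5 min at 37 °C in a water bath. Intrinsic clearance reported as μL/min/mg protein.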
(In general: Liver microsomes are vesicles of endoplasmic reticulum, rich in cytochrome P450 enzymes.)

Data set [5] can be described thus: Microsomal stability assay, human. Format: in vitro ADME. The following applies: human liver microsomes. An outline of the steps: as §1
Data set [6] deals with A549 cells. Briefly: Cell accumulation assay. The following applies: for compound 2 found in cells after lysis (intracellular cleavage of prodrug): A549 cells treated with prodrug. Format: cell-based, human.
For data set [7], the system named is A549 cells. The following applies: cytotoxicity versus antimicrobial activity.
[8] abbreviates: Matrix 3: 10% P. aeruginosa culture supernatant in PBS, pre-incubation < 10 min.

≈ marks a conversion by molar mass, not a printed value. Entries after “also recorded” stand apart in the source; their conditions may differ.

For the compound `O=C(O)c1cn(C2CC2)c2cc(N3CCNCC3)c(F)cc2c1=O` [Compound 1, Ciprofloxacin, reference compound], the minimal inhibitory concentration (MIC) (as a rule, the lowest concentration that inhibits growth of the organism) in the data set with P. aeruginosa PA14 (Pseudomonas aeruginosa, PA14, Matrix 1: PBS, pre-incubation 3 h) was in the range of 0.125 to 0.25 µM (≈ 0.0414 to 0.0828 µg/mL).

Take `CC(C)C[C@H](NC(=O)CNC(=O)[C@H](C)NC(=O)c1ccc(S[C@@H]2O[C@H](CO)[C@H](O)[C@H](O)[C@H]2O)cc1)C(=O)N[C@@H](C)C(=O)N1CCN(c2cc3c(cc2F)c(=O)c(C(=O)O)cn3C2CC2)CC1` [Compound 24, LecA-targeted ciprofloxacin-prodrug]: the “release of native antibiotic cargo” value in data set [1] is listed as “not fully metabolized to release their native antibiotic cargo; also recorded: not completely processed to release free ciprofloxacin”. The “release of antibiotic cargo (stability control)” value (shortened to “release … (stability control)”) in data set [2] is given as “no significant release of the antibiotic cargo was observed”.

For the compound `CC(C)C[C@H](NC(=O)CNC(=O)[C@H](C)NC(=O)c1ccc(S(=O)(=O)NC[C@H]2O[C@@H](C)[C@@H](O)[C@@H](O)[C@@H]2O)cc1)C(=O)N[C@@H](C)C(=O)N1CCN(c2cc3c(cc2F)c(=O)c(C(=O)O)cn3C2CC2)CC1` [Compound 25, LecB-Targeted Ciprofloxacin-Prodrug], the “release of native antibiotic cargo” value in data set [1] was “not fully metabolized to release their native antibiotic cargo; also recorded: not completely processed to release free ciprofloxacin”. Also, the “release … (stability control)” value in data set [2] was “no significant release of the antibiotic cargo was observed”.

Consider `CC(C)C[C@H](N)C(=O)N[C@@H](C)C(=O)N[C@H]1CCN(c2cc3c(cc2F)c(=O)c(C(=O)O)cn3C2CC2)C1` [Compound 35, 7-((S)-3-((S)-2-((S)-2-Amino-4-methylpentanamido)propanamido)pyrrolidin-1-yl)-1-cyclopropyl-6-fluoro-4-oxo-1,4-dihydroquinoline-3-carboxylic Acid], for which the “release of antibiotic cargo from dipeptide conjugate” value in data set [3] is reported as “only slowly released their antibiotic cargo”.

For `CC(C)C[C@H](NC(=O)CNC(=O)[C@H](C)NC(=O)c1ccc(S[C@@H]2O[C@H](CO)[C@H](O)[C@H](O)[C@H]2O)cc1)C(=O)N[C@@H](C)C(=O)N[C@H]1CCN(c2cc3c(cc2F)c(=O)c(C(=O)O)cn3C2CC2)C1` [Compound 36, LecA-Targeted Aminopyrrolidine-fluoroquinolone Prodrug], the MIC against P. aeruginosa PA14 (Matrix 3: 10% P. aeruginosa culture supernatant in PBS, pre-incubation 3 h) lay in the range of 0.195 to 3.13 µM. The MIC against P. aeruginosa PA14 (setting [8]) lay in the range of 0.78 to 3.13 µM. Further, the “release of native antibiotic cargo” value in data set [1] is reported as “efficiently released”. Also, in data set [2], the “release … (stability control)” value was “no significant release of the antibiotic cargo was observed”. For the same compound, in data set [4], the half-life (commonly the time needed for the level to fall by half in the phase considered) at 1 h, 100 µM was found to be 1.67 h and the microsomal CLint (commonly a measure of how fast metabolising enzymes remove a compound, apart from limits set by blood flow) at 1 h, 100 µM came to 14 µL/min/mg. In data set [5], the half-life at 1 h, 100 µM was found to be 1.55 h and the intrinsic clearance (microsomal CLint) at 1 h, 1 µM came out at 15 µL/min/mg. Besides, the “fold decreased ability to permeate into human cells versus 2” value in the data set on A549 cells [6] (A549 cells) is listed as “up to 100 fold”. In the data set on A549 cells [6], the “compound 2 found in cells after lysis (intracellular cleavage of prodrug)” value is reported as “not detected”. This compound returned an intracellular concentration with A549 cells [6] (A549 cells, 10 μg/mL, after 15, 30, and 60 min) of 55 to 130 ng/mL. The selectivity index entry in the data set on A549 cells [7] is given as “greater than 20”.

Consider `CC(C)C[C@H](NC(=O)CNC(=O)[C@H](C)NC(=O)c1ccc(S(=O)(=O)NC[C@H]2O[C@@H](C)[C@@H](O)[C@@H](O)[C@@H]2O)cc1)C(=O)N[C@@H](C)C(=O)N[C@H]1CCN(c2cc3c(cc2F)c(=O)c(C(=O)O)cn3C2CC2)C1` [Compound 37, LecB-Targeted Aminopyrrolidine-FQ-Prodrug], for which, in data set [1], the “release of native antibiotic cargo” value is “efficiently released”. Besides, the “release … (stability control)” value in data set [2] was “no significant release of the antibiotic cargo was observed”. In data set [4], the half-life at 1 h, 100 µM came out at 3.6 h and the microsomal CLint at 1 h, 1 µM was found to be 6.4 µL/min/mg. In data set [5], this compound returned a half-life at 1 h, 100 µM of 2.97 h and a microsomal CLint at 1 h, 100 µM of 7.8 µL/min/mg. Also, in the data set on A549 cells [6] (A549 cells), the “fold decreased ability to permeate into human cells versus 2” value is “up to 100 fold”. Moreover, in the data set on A549 cells [6], the “compound 2 found in cells after lysis (intracellular cleavage of prodrug)” value is “not detected”.

`CC(C)C[C@H](NC(=O)CNC(=O)[C@H](C)NC(=O)c1ccc(S[C@@H]2O[C@H](CO)[C@H](O)[C@H](O)[C@H]2O)cc1)C(=O)N[C@@H](C)C(=O)NC[C@@H]1CCN(c2cc3c(cc2F)c(=O)c(C(=O)O)cn3C2CC2)C1` [Compound 48, LecA-Targeted Aminomethylpyrrolidine-FQ-Prodrug]: in data set [1], the “release of native antibiotic cargo” value is “efficiently released”. For the same compound, in data set [2], the “release … (stability control)” value is reported as “no significant release of the antibiotic cargo was observed”.

For `CC(C)C[C@H](NC(=O)CNC(=O)[C@H](C)NC(=O)c1ccc(S(=O)(=O)NC[C@H]2O[C@@H](C)[C@@H](O)[C@@H](O)[C@@H]2O)cc1)C(=O)N[C@@H](C)C(=O)NC[C@@H]1CCN(c2cc3c(cc2F)c(=O)c(C(=O)O)cn3C2CC2)C1` [Compound 49, LecB-Targeted Aminomethylpyrrolidine-FQ-Prodrug], the minimum inhibitory concentration (MIC) in the data set on P. aeruginosa PA14 (setting [8]) was 3.13 to 6.25 µM. In addition, the “release of native antibiotic cargo” value in data set [1] is on record as “efficiently released”. The “release … (stability control)” value in data set [2] is given as “no significant release of the antibiotic cargo was observed”.

“Leu-Ala-Ciprofloxacin Conjugate [Compound 19]”: in data set [3], the “release of antibiotic cargo from dipeptide conjugate” value is recorded as “only slowly released their antibiotic cargo”.

Source of the values: paper PMC9619409 (Journal of Medicinal Chemistry, 2022).
